Shown are actives, neighbours in structure and some others; about 2% of the full set was active somewhere.
DAGLB inh – DAGLB lipase inhibitors, primary screen, biochemical, fluorescence, HTS | Diacylglycerol lipase-beta (Homo sapiens), Q8NCG7 | HEK293T DAGLB membrane lysate, EnzChek fluorogenic substrate | inhibition, % at 5.17 µM | hit rate 0.059% among 340,000; in the data active means inhibition above about 34%
Target sequence (Q8NCG7 whole entry, looked up): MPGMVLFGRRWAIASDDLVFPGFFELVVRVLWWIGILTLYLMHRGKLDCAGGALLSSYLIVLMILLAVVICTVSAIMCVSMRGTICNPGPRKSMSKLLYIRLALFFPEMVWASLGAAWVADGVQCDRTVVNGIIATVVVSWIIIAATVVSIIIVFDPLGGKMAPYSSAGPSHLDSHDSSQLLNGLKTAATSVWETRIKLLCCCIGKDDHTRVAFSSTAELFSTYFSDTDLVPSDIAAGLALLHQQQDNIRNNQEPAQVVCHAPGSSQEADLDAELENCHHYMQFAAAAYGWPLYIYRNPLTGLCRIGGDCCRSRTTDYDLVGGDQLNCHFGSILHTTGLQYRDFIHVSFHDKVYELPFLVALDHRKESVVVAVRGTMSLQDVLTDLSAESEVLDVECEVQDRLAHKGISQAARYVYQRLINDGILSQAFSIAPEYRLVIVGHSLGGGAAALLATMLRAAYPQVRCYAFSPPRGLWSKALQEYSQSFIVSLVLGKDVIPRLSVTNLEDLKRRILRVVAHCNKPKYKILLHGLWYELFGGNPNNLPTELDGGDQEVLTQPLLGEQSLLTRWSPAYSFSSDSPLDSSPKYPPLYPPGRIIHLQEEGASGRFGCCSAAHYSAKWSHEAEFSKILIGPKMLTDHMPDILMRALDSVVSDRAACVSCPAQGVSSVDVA
Exocytosis inh – LAMP-1 surface exposure blockers, TALL-104 cells – cell-based, flow cytometry, MLPCN library, primary screen. TALL-104 LAMP-1 surface exposure; cells stimulated with thapsigargin and PMA. inhibition, % at 10 µM. hit rate 0.66% among 360,000. AID 651702, 2012;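 active means inhibition above about 55%, limit read from the data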
VLA-4 inh – inhibition in human VLA-4 binding assay, primary screen, VLA-4 allosteric modulator project, MLPCN library, flow cytometry, VLA-4 expressing cells. Integrin alpha-4 (Homo sapiens), P13612. ligand binding flow cytometry. inhibition, % (about 7 µM as worked out from the volumes in the protocol). hit rate 0.2% among 330,000. AID 2557, 2010; in the data active means inhibition above about 50%
FGF22 binding – binders of human FGF22 protein, primary screen, FGF22 synaptogenesis inhibitor project, biophysical, thermal shift, single point. Fibroblast growth factor 22 (Homo sapiens), Q9HCT0. recombinant FGF22 thermal shift, SYPRO orange fluorescence; percent of sucrose octasulfate shift, DMSO zero. activity (Tm shift, normalised), % at 9.99 µM. hit rate 1.5% among 340,000;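 active means mean Tm shift, scaled 0 neutral to 100 positive control, at about 1.3% or above, every replicate too, limit read from the data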
ABCB6 inh 2 – ABCB6 transporter inhibitors, primary screen, K562-ABCB6 cells, flow cytometry, MLPCN library; ATP-binding cassette sub-family B member 6 (Homo sapiens), Q9NP58; K562-ABCB6 porphyrin accumulation, 1 h; stronger effect = lower value; fluorescence ratio to DMSO, % at 10 µM; hit rate 0.19% among 360,000; AID 602162, 2011;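 active means fluorescence ratio to DMSO below 75%, the collection mean minus 3 SD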;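 further: signal is porphyrin accumulated inside mitochondria; lower ratio means ABCB6 inhibition with less porphyrin fluorescence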
MT1-MMP act inh – blockers of MT1-MMP proenzyme processing, primary screen, HT1080 RFP-PRO-GFP cells, GFP/RFP fluorescence; Matrix metalloproteinase-14 (Homo sapiens), P50281; GFP/RFP ratio fluorescence, overnight; percent of plate control window, DMSO zero; GFP/RFP ratio change, % at 20 µM; hit rate 0.061% among 360,000;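 active means GFP/RFP ratio change of at least 30% with cell ATP level not reduced by more than half and red fluorescence within 50% of control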
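Assay system: HT1080 cells carrying an RFP-PRO-GFP reporter | Dosing: Single dose of 20 µM compound, 1% DMSO final | Incubation: Cells overnight before dosing, compound overnight, 37 °C, 5% CO2 | Evaluation: GFP/RFP fluorescence ratio | Control set: DMSO and RFP-L50D-GFP cell wells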
Hits are given with their value; - = inactive; . = no result shown.

SMILES | DAGLB inh | Exocytosis inh | VLA-4 inh | FGF22 binding | ABCB6 inh 2 | MT1-MMP act inh
COc1cccc(/C=N/NC(=O)c2ccccc2)c1OS(=O)(=O)c1ccccc1 | - | - | - | 44 | - | -
O=C(Nc1ccccc1N1CCOCC1)c1cc2ccccc2o1 | - | - | - | - | - | -
Cc1ccc(-c2nc3c(c(=O)[nH]c(=O)n3Cc3ccccc3)n2Cc2ccccc2)o1 | - | - | . | - | - | -
C[C@@H]1CCCCO[C@@H](CN(C)S(C)(=O)=O)[C@@H](C)CN([C@H](C)CO)C(=O)c2cc(NC(=O)Nc3ccc4c(c3)OCO4)ccc2O1 | . | . | . | - | . | .
CCOC(=O)c1ccc(S(=O)(=O)N2CCN(C(=O)c3nn(C)c(=O)c4ccccc34)CC2)cc1 | - | - | - | 43.1 | - | -
COc1ccc(NC(=O)Cn2nnc(C(=O)Nc3ccccc3C)c2N)cc1 | - | - | - | 44 | - | -
COc1cc(OC)cc(-c2c(C#Cc3ccsc3)c3cc(-c4ccc(C(N)=O)cc4)ccc3n2C)c1 | - | 94 | - | - | - | -
O=C(Nc1ccc2c(c1)OCO2)N[C@H]1CC[C@@H](CC(=O)N2CCN(c3ccccc3)CC2)O[C@H]1CO | . | . | . | - | . | .
CC(C)NC(=O)Nc1ccc2c(c1)C(=O)N([C@H](C)CO)C[C@H](C)[C@@H](CN(C)C(=O)Nc1ccccc1)OCCCC[C@@H](C)O2 | . | . | . | - | . | .
COc1ccc(-n2nc3c(N4CCC(C(=O)NCc5ccccc5C)CC4)nnc(C)c3c2C)cc1 | - | - | - | . | - | -
COc1ccc(CNCC(O)(c2ccccc2)c2ccccc2)cc1OC | - | - | - | 43 | - | -
CC(C)(C)[S@](=O)N1Cc2cc(C(=O)N3CCCCC3)nc(-c3cccc(C4=CCCC4)c3)c2[C@@H]1CCO | . | . | . | - | . | .
COc1ccc(C(=O)N/N=C/c2c(CO)cnc(C)c2O)cc1 | - | - | - | 44 | - | -
O=C1CCN(Cc2nc(-c3ccc(Cl)cc3)no2)CCN1 | - | - | - | 43 | - | -
Cc1ccccc1CC1(CO)CCCN(Cc2ccc(C#CC(C)(C)O)cc2)C1 (centres undefined) | - | - | - | 43 | - | -
CC(C)c1ccc(NC(=O)COC(=O)COc2ccccc2)cc1 | - | - | - | 43.1 | - | -
CCCNC(=O)C[C@@H]1CC[C@H]2[C@@H](COc3ccc(NC(=O)Nc4cccc(C)c4)cc3C(=O)N2C)O1 | . | . | . | - | . | .
CCCOc1ncnc2c1[nH]c1ccccc12 | - | - | - | . | - | -
CCOC(=O)c1c2c3c(cccc3[nH]c1=O)C(=O)c1ccccc1-2 | - | - | - | - | - | -
Cc1cccc(S(=O)(=O)N2CCCCN3[C@H](CO)[C@@H](c4ccc(-c5cccnc5)cc4)[C@@H]3C2)c1 | . | . | . | - | . | .
Cc1cc(C)cc(NC(=S)NCCSc2ccc(Cl)cc2)c1 | - | - | - | 44 | - | -
COc1cccc(C(=O)NCC(=O)N/N=C/c2cccnc2)c1 | - | - | - | - | - | -
COc1ccc(/C=N\NC(=O)c2ccccc2[N+](=O)[O-])cc1COc1c(F)c(F)c(F)c(F)c1F | - | - | - | 4.1 | - | -
c1ccc(COc2cccc(-c3cc4nc(NCCN5CCOCC5)ccn4n3)c2)cc1 | . | - | . | - | - | -
Cc1ccnc(N2CCC(C(=O)NNC(=O)COc3cccc4ccccc34)CC2)n1 | - | - | - | 43.5 | - | -
SMILES | DAGLB inh | Exocytosis inh | VLA-4 inh | FGF22 binding | ABCB6 inh 2 | MT1-MMP act inh
COCC(=O)Nc1ccc2c(c1)[C@@H]1C[C@H](CC(=O)NCc3ccc(OC)cc3)O[C@H](CO)[C@@H]1O2 | . | . | . | - | . | .
COC(=O)C(=C/C=C/c1cccnc1)C(=O)OC | - | - | - | 43 | - | -
COC(=O)c1ccccc1S(=O)(=O)N1CCC(C(=O)NCc2ccccn2)CC1 | - | - | . | 43 | - | -
Nc1ccc(Cl)cc1C(=O)c1ccc[nH]1 | - | - | . | 44 | - | -
CCCOc1ccc(CNC(=S)Nc2ccccc2)cc1Cl | - | - | - | 40 | - | -
O=C(NNC(=O)c1ccccc1C(=O)O)c1ccc(-c2ccccc2)cc1 | . | . | - | 43.4 | . | .
CC1(C)CC(=O)C2=C(C1)N(c1ccc(F)cc1)C(=O)CC2c1ccccc1 (centres undefined) | - | - | - | . | - | -
S=c1[nH]c(-c2ccccc2)cn1/N=C/c1ccc(Br)cc1 | - | - | - | 43.1 | - | -
Cc1cnc(C(=O)OCC(=O)c2cc(C)n(C)c2C)cn1 | - | - | - | 43 | - | -
O=C(N[C@@H]1CC[C@@H](CC(=O)N2CCCCC2)O[C@@H]1CO)c1ccc2c(c1)OCO2 | . | . | . | - | . | .
O=C(Nc1ccccc1C(=O)O)c1cc(S(=O)(=O)Nc2ccccc2)ccc1Cl | - | - | - | 2.8 | - | -
O=C(CCNC(=O)c1ccccc1)N/N=C/c1ccc([N+](=O)[O-])cc1 | - | - | - | - | - | -
S=C(Nc1ccc(Cl)cc1)NC1CCN(Cc2ccccc2)CC1 | - | 69 | - | - | - | -
O=C(/C=C/c1ccc(-c2ccccc2)o1)c1ccccc1 | - | 77.7 | - | . | - | -
Cc1nc(SCc2cccc(C(=O)O)c2)nc2c1CCCC2 | - | - | - | 43 | - | -
O=C(NN=Cc1ccc2c(c1)OCO2)C1CC1 | - | - | . | 43 | - | -
C[C@@H]1CN([C@@H](C)CO)C(=O)c2cccc(NC(=O)NC3CCCCC3)c2O[C@@H]1CN(C)Cc1ccncc1 | . | . | . | - | . | .
CN(C)Cc1c(-c2ccc(Cl)cc2)nc2ccc(Cl)cn12 | - | - | - | 43 | - | -
Cc1ccc2c(c1)C1CN(C)CCC1N2S(=O)(=O)c1cccc(C(F)(F)F)c1 (centres undefined) | - | - | - | - | - | -
Cc1ccc(C=NNc2nc3c([nH]2)c(=O)n(C)c(=O)n3C)cc1 | - | 83.6 | . | 43.9 | - | -
O=C(NN=Cc1ccc2c(c1)OCO2)NN=Cc1ccc2c(c1)OCO2 | - | - | . | - | - | -
Cn1[nH]c(C(F)(F)F)c(C=NCc2ccc(Cl)cc2)c1=O | - | - | - | - | - | -

High-throughput results as filed in PubChem.
